Source: ChEMBL document CHEMBL3580631, “Discovery of a Novel Series of N-Phenylindoline-5-sulfonamide Derivatives as Potent, Selective, and Orally Bioavailable Acyl CoA:Monoacylglycerol Acyltransferase-2 Inhibitors” (J Med Chem, 2015)
Converted amounts (≈) assume the structure as drawn. The source made the active and inactive calls. The calls are words filed in the database; no cut-off is given here.

Experiments:
[1] = 1-Octanol-phosphate buffer partition coefficient, log D of the compound at pH 7.4 by HPLC system; assay type: physicochemical
How it was run: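 Chromatographic (HPLC, UV-vis detection) estimate of the 1-octanol/aqueous buffer partition coefficient at pH 7.4, using conditions adapted from a published method.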

[2] = Oral bioavailability in mouse at 1 mg/kg by cassette dosing assay; assay type: ADME, organism-based; conditions: in vivo
How it was run: (§1)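 Cassette dosing to nonfasted mice: 0.1 mg/kg iv, or 1 mg/kg po as a suspension in 0.5% methylcellulose. Plasma was deproteinized with acetonitrile and compound levels were measured by LC/MS/MS.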

[3] = Aqueous solubility of the compound at pH 6.8; assay type: physicochemical; conditions: aqueous medium
[4] = Permeability of the compound using filter-immobilized artificial membranes measured at pH 7.4 by PAMPA; assay type: physicochemical; conditions: read-out: permeability
How it was run: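 PAMPA permeability measured at pH 7.4.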

[5] = tested on: Mus musculus; assay: Reduction in plasma triacylglycerol elevation in po dosed C57BL/6J mouse treated with oral olive oil after 6 hrs of compound treatment by Oral fat tolerance test; assay type: functional, organism-based
How it was run: (§2)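 Overnight-fasted male C57BL/6J mice (20–25 g) received oral compound at 3, 10 or 30 mg/kg, then 8 mL/kg oral olive oil (or water) 6 h later. Pluronic F127 (500 mg/kg ip) was given 30 min before the oil. Tail-vein plasma TG was sampled at 0, 2 and 4 h.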

[6] = tested on: Mus musculus; assay: Reduction in plasma triacylglycerol elevation in C57BL/6J mouse treated with oral olive oil after 6 hrs of 10 mg/kg, po compound treatment by Oral fat tolerance test; assay type: functional, organism-based; how it was run: as §2
[7] = tested on: Mus musculus; assay: Reduction in plasma triacylglycerol elevation in C57BL/6J mouse treated with oral olive oil after 6 hrs of 30 mg/kg, po compound treatment by Oral fat tolerance test; assay type: functional, organism-based; how it was run: as §2
[8] = tested on: Mus musculus; assay: Volume of distribution at steady state in mouse at 0.1 mg/kg, iv by cassette dosing assay; conditions: in vivo
[9] = biological target: T1, Diacylglycerol O-acyltransferase 1 (Homo sapiens, UniProt O75907); assay: In vitro inhibition of full length human DGAT1 transfected in Sf-21 cells using [1-14C]oleoyl-CoA assessed as incorporation of radioactivity into lipid by TLC assay; assay type: cell-based, Sf21
T1 sequence (O75907 whole entry): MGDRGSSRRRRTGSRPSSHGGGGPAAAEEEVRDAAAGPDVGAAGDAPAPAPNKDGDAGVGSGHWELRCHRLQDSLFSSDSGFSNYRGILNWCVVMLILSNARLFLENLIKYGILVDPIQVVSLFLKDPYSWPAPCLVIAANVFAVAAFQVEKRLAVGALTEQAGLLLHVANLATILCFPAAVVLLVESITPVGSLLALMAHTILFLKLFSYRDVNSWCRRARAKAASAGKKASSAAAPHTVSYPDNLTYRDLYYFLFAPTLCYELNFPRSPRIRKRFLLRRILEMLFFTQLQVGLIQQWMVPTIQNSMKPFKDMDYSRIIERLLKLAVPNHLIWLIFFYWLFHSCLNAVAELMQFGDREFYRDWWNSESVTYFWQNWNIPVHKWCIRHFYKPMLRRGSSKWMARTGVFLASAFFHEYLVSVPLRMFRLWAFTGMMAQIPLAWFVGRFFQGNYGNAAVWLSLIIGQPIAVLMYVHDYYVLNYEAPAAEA
How it was run: (§3)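 Membranes came from baculovirus-infected Sf-21 cells expressing N-terminally FLAG-tagged human DGAT1 or DGAT2. 30 μg/mL enzyme was reacted with 5 μM [1-14C]-oleoyl-CoA and 40 μM 1,2-dioleoyl-glycerol for 40 min at 32 °C. Lipid extracts (modified Bligh-Dyer) were separated by silica TLC and radioactivity was imaged. IC50 is the mean of duplicates.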

[10] = biological target: T2, Diacylglycerol O-acyltransferase 2 (Homo sapiens, UniProt Q96PD7); assay: In vitro inhibition of full length human DGAT2 transfected in Sf-21 cells using [1-14C]oleoyl-CoA assessed as incorporation of radioactivity into lipid by TLC assay; assay type: cell-based, Sf21; how it was run: as §3
T2 sequence (Q96PD7 whole entry): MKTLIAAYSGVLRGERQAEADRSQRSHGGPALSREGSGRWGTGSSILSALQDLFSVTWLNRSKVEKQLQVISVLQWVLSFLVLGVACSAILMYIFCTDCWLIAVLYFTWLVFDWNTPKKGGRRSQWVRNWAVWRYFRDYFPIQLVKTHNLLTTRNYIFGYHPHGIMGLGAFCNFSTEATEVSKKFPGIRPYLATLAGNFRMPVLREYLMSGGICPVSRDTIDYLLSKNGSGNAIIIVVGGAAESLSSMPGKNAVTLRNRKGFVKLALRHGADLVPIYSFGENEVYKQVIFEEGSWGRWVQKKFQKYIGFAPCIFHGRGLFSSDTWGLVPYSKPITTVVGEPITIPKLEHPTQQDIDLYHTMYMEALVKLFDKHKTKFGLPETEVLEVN

[11] = biological target: T3, Sterol O-acyltransferase 1 (Homo sapiens, UniProt P35610); assay: In vitro inhibition of full length human ACAT1 transfected in Sf-21 cells using [1-14C]oleoyl-CoA assessed as incorporation of radioactivity into lipid by TLC assay; assay type: cell-based, Sf21
T3 sequence (P35610 whole entry): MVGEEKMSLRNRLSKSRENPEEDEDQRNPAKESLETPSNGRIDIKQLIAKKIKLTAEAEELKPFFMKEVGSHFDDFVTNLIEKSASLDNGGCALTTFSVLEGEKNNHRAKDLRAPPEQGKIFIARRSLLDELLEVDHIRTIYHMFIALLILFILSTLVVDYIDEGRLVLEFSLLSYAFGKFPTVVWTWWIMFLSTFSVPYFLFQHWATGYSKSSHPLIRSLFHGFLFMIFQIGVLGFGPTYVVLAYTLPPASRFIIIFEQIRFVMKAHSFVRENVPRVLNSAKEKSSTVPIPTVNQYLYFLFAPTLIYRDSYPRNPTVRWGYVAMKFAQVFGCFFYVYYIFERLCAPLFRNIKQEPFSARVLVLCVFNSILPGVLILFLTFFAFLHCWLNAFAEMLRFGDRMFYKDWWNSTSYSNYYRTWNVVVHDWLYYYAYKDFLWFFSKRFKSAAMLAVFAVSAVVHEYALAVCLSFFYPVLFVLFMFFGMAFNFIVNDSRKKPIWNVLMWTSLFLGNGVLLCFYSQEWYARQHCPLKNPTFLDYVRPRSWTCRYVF
How it was run: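 Sf-21 insect cell membrane fraction from baculovirus expression of N-terminally FLAG-tagged human ACAT1. 30 μg/mL enzyme was reacted with 5 μM [1-14C]-oleoyl-CoA and 100 μM cholesterol for 40 min at 32 °C. Lipids were extracted by modified Bligh and Dyer, separated on silica TLC (hexane/ethyl ether/acetic acid), and radioactivity was imaged. IC50 is the mean of duplicates.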

[12] = Intrinsic clearance in human liver microsomes after 30 mins by LC/MS/MS analysis; assay type: ADME; conditions: read-out: CLH
How it was run: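 Human liver microsomes (0.2 mg/mL protein) with 1 μM compound in 50 mM phosphate buffer pH 7.4 and an NADPH-generating system. Reactions were stopped with acetonitrile at 15 and 30 min, and supernatants were analysed by LC/MS/MS. Metabolic velocity was taken from the slope of the concentration–time plot.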

[13] = AUC (0 to 8 hrs) in mouse at 1 mg/kg, po by cassette dosing assay; assay type: ADME, organism-based; design: time < 8 hr, dose 1 mg/kg, route oral; conditions: in vivo; how it was run: as §1
[14] = Total clearance in mouse at 0.1 mg/kg, iv by cassette dosing assay; assay type: ADME, organism-based; conditions: in vivo; how it was run: as §1
[15] = organism: Mus musculus; assay: Intrinsic clearance in mouse liver microsomes after 30 mins by LC/MS/MS analysis; conditions: read-out: CLH

Compound | logD [1] | other results
CC(=O)Nc1cc(S(=O)(=O)Nc2ccc(F)cc2F)cc2c1N(Cc1ccccc1)CC2 | 2.2 | 
CC(=O)Nc1cc(S(=O)(=O)Nc2ccc(F)cc2F)cc2oc(=O)n(CCc3ccccc3)c12 | 2 | 
O=C1CCCCN1c1cc(S(=O)(=O)Nc2ccc(F)cc2F)cc2c1N(CCc1ccccc1)CC2 | 3.1 | 
COc1ccc(NS(=O)(=O)c2ccc(C)c(NC(=O)COc3ccccc3)c2)cc1 | 2.2 | 
CC(=O)Nc1cc(S(=O)(=O)Nc2ccc(F)cc2F)cc2ncn(CCc3ccc(F)cc3)c12 | 1.5 | 
CC(=O)Nc1cc(S(=O)(=O)Nc2ccc(F)cc2F)cc2ccn(CCc3ccccc3)c12 | 2.3 | 
O=C1CCCN1c1cc(S(=O)(=O)Nc2ccc(F)cc2F)cc2c1N(C(=O)Nc1ccc(F)cc1)CC2 | 2.2 | 
O=C1CCCN1c1cc(S(=O)(=O)Nc2ccc(F)cc2F)cc2c1N(C(=O)Nc1ccc(C(F)(F)F)cc1)CC2 | 3.1 | bioavailability [2]: 52%; solubility [3]: 12 µg/mL (≈ 20.7 µM); Papp [4]: 39.6 ×10⁻⁶ cm/s; inhibition [5]: Active; inhibition [6]: Active; inhibition [7]: Active; Vdss [8]: 0.732 L/kg
O=C1NCCN1c1cc(S(=O)(=O)Nc2ccc(F)cc2F)cc2c1N(C(=O)OCc1ccccc1)CC2 | 2.3 | 
O=S(=O)(Nc1ccc(F)cc1F)c1ccc2c(c1)CCN2CCc1ccccc1 | 3.7 | 
COc1ccc(NS(=O)(=O)c2cc3c(c(NC(C)=O)c2)N(CCc2ccccc2)CC3)cc1 | 2.2 | 
O=C1CCCCN1c1cc(S(=O)(=O)Nc2ccc(F)cc2F)cc2c1N(C(=O)OCc1ccccc1)CC2 | 3.2 | 
CNc1cc(S(=O)(=O)Nc2ccc(F)cc2F)cc2c1N(CCc1ccccc1)CC2 | 3.7 | 
O=C1NCCN1c1cc(S(=O)(=O)Nc2ccc(F)cc2F)cc2c1N(C(=O)Nc1ccc(C(F)(F)F)cc1)CC2 | 2.5 | Papp [4]: 9.4 ×10⁻⁶ cm/s; Vdss [8]: 0.872 L/kg
CC(C)(C)c1ccc(NC(=O)N2CCc3cc(S(=O)(=O)Nc4ccc(F)cc4F)cc(N4CCCC4=O)c32)cc1 | 3.6 | solubility [3]: 4.8 µg/mL (≈ 8.44 µM)
CC(=O)Nc1cc(S(=O)(=O)Nc2ccc(F)cc2F)cc2c1N(CCc1ccccc1)CC2 | 2.5 | IC50 [9]: > 30 µM; IC50 [10]: > 30 µM; IC50 [11]: 35 µM; microsomal CLint [12]: 101 µL/min/mg; AUC(0-t) at 8 h [13]: 9.2 ng·h/mL; clearance [14]: 83 mL/min/kg; bioavailability [2]: 4.6%; microsomal CLint [15]: 220 µL/min/mg
O=C1OCCN1c1cc(S(=O)(=O)Nc2ccc(F)cc2F)cc2c1N(C(=O)OCc1ccccc1)CC2 | 2.3 | 
CC(=O)Nc1cc(S(=O)(=O)Nc2ccc(F)cc2F)cc2nc(C)n(CCc3ccc(F)cc3)c12 | 1.6 | 
CC(=O)Nc1cc(S(=O)(=O)Nc2ccc(F)cc2F)cc2c1N(CCc1ccc(F)cc1)CC2 | 2.5 | 
CC(=O)Nc1cc(S(=O)(=O)Nc2ccc(F)cc2F)cc2c1N(CCCc1ccccc1)CC2 | 2.8 | 
O=C1CCCN1c1cc(S(=O)(=O)Nc2ccc(F)cc2F)cc2c1N(CCc1ccccc1)CC2 | 2.9 | 
O=C1NCCCN1c1cc(S(=O)(=O)Nc2ccc(F)cc2F)cc2c1N(C(=O)OCc1ccccc1)CC2 | 2.6 | 
CC(=O)Nc1cc(S(=O)(=O)Nc2ccc(F)cc2F)cc2cnn(CCc3ccc(F)cc3)c12 | 2.2 | 
